# ChEMBL document CHEMBL2331370, “Structure and absolute configuration of fumiquinazoline L, an alkaloid from a gorgonian-derived Scopulariopsis sp. fungus” (J Nat Prod, 2013)
# Calls of active or inactive are those of the source. The calls are words filed in the database; no cut-off is given here.
# Assays:
# [1] = test system: K562; assay: Cytotoxicity against human K562 cells at 100 uM after 6 days by MTT assay; assay type: functional, cell-based
# [2] = test system: Micrococcus luteus; assay: Antibacterial activity against Micrococcus luteus ATCC 49732 at 50 uM after 24 hrs by serial dilution technique; assay type: functional, organism-based
# Procedure, shortened: (§1)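 Broth serial dilution MIC in 96-well plates. Compound given as DMSO stock. Strains grown overnight at 37 °C in LB broth, then diluted to 106 cfu/mL. Positive control ciprofloxacin; DMSO as negative control; LB broth as blank. Incubation 37 °C, 24 h, then plates read at 630 nm.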
# [3] = test system: A549; assay: Cytotoxicity against human A549 cells after 6 days by MTT assay; assay type: functional, cell-based; details: A549, 144 h
# [4] = test system: Bacillus subtilis; assay: Antibacterial activity against Bacillus subtilis ATCC 6633 after 24 hrs by serial dilution technique; assay type: functional; details: ATCC 6633, 24 h; procedure, shortened: as §1
# [5] = test system: Escherichia coli; assay: Antibacterial activity against Escherichia coli ATCC 25922 at 50 uM after 24 hrs by serial dilution technique; assay type: functional, organism-based; procedure, shortened: as §1
# [6] = test system: Bacillus cereus; assay: Antibacterial activity against Bacillus cereus ACCC 11077 at 50 uM after 24 hrs by serial dilution technique; assay type: functional, organism-based; procedure, shortened: as §1
# [7] = test system: Micrococcus; assay: Antibacterial activity against Micrococcus tetragenus ATCC 13623 at 50 uM after 24 hrs by serial dilution technique; assay type: functional, organism-based; procedure, shortened: as §1
# [8] = test system: Vibrio anguillarum; assay: Antibacterial activity against Vibrio anguillarum ATCC 19019 at 50 uM after 24 hrs by serial dilution technique; assay type: functional, organism-based; procedure, shortened: as §1
# [9] = test system: SGC-7901; assay: Cytotoxicity against human SGC7901 cells at 100 uM after 6 days by MTT assay; assay type: functional, cell-based
# [10] = test system: Staphylococcus aureus; assay: Antibacterial activity against Staphylococcus aureus ATCC 27154 at 50 uM after 24 hrs by serial dilution technique; assay type: functional, organism-based; procedure, shortened: as §1
# [11] = test system: Vibrio parahaemolyticus; assay: Antibacterial activity against Vibrio parahaemolyticus ATCC 17802 after 24 hrs by serial dilution technique; assay type: functional; details: ATCC 17802, 24 h; procedure, shortened: as §1
# [12] = test system: Staphylococcus; assay: Antibacterial activity against Staphylococcus albus ATCC 8799 after 24 hrs by serial dilution technique; assay type: functional; details: ATCC 8799, 24 h; procedure, shortened: as §1
# [13] = test system: SPC-A1; assay: Cytotoxicity against human SPC-A1 cells at 100 uM after 6 days by MTT assay; assay type: functional, cell-based
# [14] = test system: Bel-7402; assay: Cytotoxicity against human Bel7402 cells at 100 uM after 6 days by MTT assay; assay type: functional, cell-based
smiles,measurement,setting,value
CC(C)[C@@H]1N[C@@H]2N(C1=O)c1ccccc1[C@]21C[C@@H]2C(=O)N[C@](C)(O1)c1nc3ccccc3c(=O)n12 [FUMIQUINAZOLINE L],Activity,[1],inactive
same,Activity,[2],inactive
same,IC50,[3],> 10 µM
same,MIC,[4],> 50 µM
same,Activity,[5],inactive
same,Activity,[6],inactive
same,Activity,[7],inactive
same,Activity,[8],inactive
same,Activity,[9],inactive
same,Activity,[10],inactive
same,MIC,[11],> 50 µM
same,MIC,[12],> 50 µM
same,Activity,[13],inactive
same,Activity,[14],inactive
